How the values were obtained:
[1] = Half life in CD-1 mouse at 10 mg/kg, po; assay type: ADME, organism-based; conditions: in vivo
[2] = biological target: Vascular endothelial growth factor receptor 2 (Homo sapiens, UniProt P35968); test: Inhibition of recombinant human N-terminal His6-tagged KDR (790 to end residues) expressed in baculovirus infected Sf21 insect cells using MBP as substrate in presence of [gamma-33P]-ATP or [gamma-32P]-ATP
How it was run: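 Kinase panel of twenty-eight enzymes; IC50 values determined with ATP at the respective Km of each kinase.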

[3] = Tmax in CD-1 mouse at 10 mg/kg, po; assay type: ADME, organism-based; conditions: in vivo
[4] = biological target: Tyrosine-protein kinase ABL1 (Homo sapiens) (UniProt P00519); test: Inhibition of recombinant human N-terminal His6-tagged Abl (27 to end residues) expressed in baculovirus infected Sf21 insect cells at 1 uM using Abltide as substrate in presence of [gamma-33P]-ATP or [gamma-32P]-ATP relative to control
[5] = biological target: Platelet-derived growth factor receptor alpha (Homo sapiens) (UniProt P16234); test: Inhibition of recombinant human N-terminal His6-tagged PDGFRalpha (550 to end residues) expressed in baculovirus infected Sf21 insect cells at 1 uM using Poly (Glu4-Tyr) (4:1) as substrate in presence of [gamma-33P]-ATP or [gamma-32P]-ATP relative to control
[6] = biological target: High affinity nerve growth factor receptor (Homo sapiens) (UniProt P04629); test: Inhibition of recombinant human N-terminal His6-tagged TrkA (440 to end residues) expressed in baculovirus infected Sf21 insect cells at 1 uM using KKKSPGEYVNIEFG as substrate in presence of [gamma-33P]-ATP or [gamma-32P]-ATP relative to control
[7] = AUC (0 to 7 hrs) in CD-1 mouse at 3 mg/kg, iv; assay type: ADME, organism-based; design: dose 3 mg/kg, time < 7 hr, route intravenous; conditions: in vivo
[8] = biological target: Aurora kinase B/Inner centromere protein (Homo sapiens) (UniProt Q96GD4+Q9NQS7); test: Inhibition of recombinant human full length C-terminal His6-tagged Aurora B/N-terminal GST-tagged INCENP (821 to end residues) expressed in baculovirus infected Sf21 insect cells at 1 uM in presence of [gamma-33P]-ATP or [gamma-32P]-ATP relative to control

Chain of Platelet-derived growth factor receptor alpha (Homo sapiens) (P16234 whole entry): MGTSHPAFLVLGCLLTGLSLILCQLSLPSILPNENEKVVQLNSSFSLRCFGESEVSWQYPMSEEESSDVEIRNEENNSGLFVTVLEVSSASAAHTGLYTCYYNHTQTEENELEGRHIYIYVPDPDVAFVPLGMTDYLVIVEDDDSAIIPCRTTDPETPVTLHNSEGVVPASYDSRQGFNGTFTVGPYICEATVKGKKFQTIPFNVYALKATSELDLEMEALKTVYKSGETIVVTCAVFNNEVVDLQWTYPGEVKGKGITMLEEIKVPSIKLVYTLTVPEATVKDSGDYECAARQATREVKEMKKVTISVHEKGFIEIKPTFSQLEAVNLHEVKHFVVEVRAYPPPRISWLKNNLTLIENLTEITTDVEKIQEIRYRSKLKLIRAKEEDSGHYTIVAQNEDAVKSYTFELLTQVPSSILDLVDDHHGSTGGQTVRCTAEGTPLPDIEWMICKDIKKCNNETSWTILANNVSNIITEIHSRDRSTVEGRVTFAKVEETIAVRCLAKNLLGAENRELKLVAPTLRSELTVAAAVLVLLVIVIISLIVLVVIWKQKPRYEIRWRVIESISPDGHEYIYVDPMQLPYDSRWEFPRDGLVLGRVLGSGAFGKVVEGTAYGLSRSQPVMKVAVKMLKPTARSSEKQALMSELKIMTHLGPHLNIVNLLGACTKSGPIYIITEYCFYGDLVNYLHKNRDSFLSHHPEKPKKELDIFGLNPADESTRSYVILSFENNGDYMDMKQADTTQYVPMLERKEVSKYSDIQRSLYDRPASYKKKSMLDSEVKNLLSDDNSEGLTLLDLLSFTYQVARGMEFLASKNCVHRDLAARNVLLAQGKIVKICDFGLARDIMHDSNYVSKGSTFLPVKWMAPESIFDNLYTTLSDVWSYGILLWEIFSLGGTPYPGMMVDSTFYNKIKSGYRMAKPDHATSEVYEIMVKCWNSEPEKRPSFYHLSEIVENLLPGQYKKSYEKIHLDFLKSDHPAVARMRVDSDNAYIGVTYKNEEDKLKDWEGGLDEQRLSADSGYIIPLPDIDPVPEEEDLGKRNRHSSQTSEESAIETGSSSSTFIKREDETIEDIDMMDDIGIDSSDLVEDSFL
Chain of High affinity nerve growth factor receptor (Homo sapiens) (P04629 33-796 limits assumed): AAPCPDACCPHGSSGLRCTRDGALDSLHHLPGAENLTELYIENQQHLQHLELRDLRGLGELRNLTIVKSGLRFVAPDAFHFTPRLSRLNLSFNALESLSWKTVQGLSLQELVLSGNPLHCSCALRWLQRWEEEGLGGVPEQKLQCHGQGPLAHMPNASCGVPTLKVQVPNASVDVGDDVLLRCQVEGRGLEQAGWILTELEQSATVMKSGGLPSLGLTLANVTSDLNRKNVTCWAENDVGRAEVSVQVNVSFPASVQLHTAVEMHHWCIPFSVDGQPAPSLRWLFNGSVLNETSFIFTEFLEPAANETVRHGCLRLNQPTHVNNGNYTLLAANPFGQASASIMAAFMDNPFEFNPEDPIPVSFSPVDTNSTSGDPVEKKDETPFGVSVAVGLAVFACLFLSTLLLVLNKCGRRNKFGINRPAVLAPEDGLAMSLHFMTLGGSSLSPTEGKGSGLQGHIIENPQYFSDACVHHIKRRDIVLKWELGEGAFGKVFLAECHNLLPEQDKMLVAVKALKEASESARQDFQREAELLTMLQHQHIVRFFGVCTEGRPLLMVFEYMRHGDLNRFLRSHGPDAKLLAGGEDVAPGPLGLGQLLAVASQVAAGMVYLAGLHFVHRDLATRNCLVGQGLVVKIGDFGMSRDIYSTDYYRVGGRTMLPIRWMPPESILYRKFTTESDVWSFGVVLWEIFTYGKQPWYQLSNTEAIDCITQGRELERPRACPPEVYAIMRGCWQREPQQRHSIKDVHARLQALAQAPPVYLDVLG
Chain of Vascular endothelial growth factor receptor 2 (P35968 whole entry): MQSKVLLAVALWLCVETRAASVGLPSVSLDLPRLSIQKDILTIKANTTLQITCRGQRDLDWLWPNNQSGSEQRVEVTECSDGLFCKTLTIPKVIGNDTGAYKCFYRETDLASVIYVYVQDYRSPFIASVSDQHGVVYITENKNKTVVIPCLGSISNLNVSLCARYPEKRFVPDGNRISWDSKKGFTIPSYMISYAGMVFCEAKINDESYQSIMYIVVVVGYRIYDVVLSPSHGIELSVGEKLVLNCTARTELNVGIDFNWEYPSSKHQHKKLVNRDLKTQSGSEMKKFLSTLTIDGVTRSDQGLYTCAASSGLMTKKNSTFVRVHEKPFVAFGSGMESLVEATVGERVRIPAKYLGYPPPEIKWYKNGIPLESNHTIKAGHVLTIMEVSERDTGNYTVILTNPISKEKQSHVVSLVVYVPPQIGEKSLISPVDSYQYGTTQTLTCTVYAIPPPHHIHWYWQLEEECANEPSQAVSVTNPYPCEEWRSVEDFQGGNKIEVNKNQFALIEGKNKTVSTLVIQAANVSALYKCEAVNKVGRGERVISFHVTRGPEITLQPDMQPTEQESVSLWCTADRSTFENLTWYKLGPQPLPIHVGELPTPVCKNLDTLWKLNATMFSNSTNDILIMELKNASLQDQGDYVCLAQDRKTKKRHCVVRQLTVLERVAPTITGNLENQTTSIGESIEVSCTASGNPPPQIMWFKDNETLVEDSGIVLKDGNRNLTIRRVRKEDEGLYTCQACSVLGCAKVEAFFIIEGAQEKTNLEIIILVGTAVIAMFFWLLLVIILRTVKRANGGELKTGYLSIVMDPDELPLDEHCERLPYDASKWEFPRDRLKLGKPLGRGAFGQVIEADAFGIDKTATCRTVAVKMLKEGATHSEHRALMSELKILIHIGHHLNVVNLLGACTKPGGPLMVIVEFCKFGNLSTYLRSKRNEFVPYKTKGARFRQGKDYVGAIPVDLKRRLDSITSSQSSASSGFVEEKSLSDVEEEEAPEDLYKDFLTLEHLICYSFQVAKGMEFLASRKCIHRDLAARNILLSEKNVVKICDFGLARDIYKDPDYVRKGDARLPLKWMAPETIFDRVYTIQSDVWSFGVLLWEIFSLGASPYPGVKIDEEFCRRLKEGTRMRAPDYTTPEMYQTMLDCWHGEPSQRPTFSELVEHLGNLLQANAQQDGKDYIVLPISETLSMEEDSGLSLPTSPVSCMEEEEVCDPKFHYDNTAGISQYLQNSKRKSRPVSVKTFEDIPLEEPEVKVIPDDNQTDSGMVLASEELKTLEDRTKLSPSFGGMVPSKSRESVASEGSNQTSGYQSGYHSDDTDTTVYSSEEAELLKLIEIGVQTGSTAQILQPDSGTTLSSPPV
Chain of Tyrosine-protein kinase ABL1 (Homo sapiens) (P00519 whole entry): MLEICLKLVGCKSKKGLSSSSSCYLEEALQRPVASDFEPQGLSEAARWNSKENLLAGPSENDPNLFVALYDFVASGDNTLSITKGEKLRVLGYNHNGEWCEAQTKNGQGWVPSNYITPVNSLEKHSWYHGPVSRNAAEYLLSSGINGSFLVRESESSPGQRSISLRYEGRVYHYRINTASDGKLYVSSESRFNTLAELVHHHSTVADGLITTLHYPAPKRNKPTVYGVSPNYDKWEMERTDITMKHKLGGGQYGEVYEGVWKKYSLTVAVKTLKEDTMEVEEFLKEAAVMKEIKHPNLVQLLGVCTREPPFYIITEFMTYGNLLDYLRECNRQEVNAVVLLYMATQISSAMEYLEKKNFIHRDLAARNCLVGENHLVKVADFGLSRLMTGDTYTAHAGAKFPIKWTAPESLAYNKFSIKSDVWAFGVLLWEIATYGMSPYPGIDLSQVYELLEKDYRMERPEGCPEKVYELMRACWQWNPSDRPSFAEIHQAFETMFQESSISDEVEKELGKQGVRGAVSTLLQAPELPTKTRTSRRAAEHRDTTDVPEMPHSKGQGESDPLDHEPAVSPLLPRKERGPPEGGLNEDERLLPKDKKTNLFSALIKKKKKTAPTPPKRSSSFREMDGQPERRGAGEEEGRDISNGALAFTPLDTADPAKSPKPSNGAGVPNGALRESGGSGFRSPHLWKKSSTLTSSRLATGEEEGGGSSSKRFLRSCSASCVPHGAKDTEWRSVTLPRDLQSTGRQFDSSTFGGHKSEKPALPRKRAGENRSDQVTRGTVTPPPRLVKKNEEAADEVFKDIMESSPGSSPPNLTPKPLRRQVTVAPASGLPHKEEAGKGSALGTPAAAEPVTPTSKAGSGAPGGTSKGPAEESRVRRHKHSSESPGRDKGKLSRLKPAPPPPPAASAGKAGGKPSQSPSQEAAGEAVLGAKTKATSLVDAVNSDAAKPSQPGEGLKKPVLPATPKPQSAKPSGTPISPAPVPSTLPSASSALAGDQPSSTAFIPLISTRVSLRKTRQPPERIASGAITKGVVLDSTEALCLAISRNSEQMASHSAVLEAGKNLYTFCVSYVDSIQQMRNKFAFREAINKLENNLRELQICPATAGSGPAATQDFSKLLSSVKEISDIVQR

`Cc1cccc(Cn2nc(C)c3c(NC(=O)c4csc5c(N)ncnc45)cccc32)n1` gave a half-life [1] of 156 min, an IC50 [2] of 527 nM and a Tmax [3] of 2 h. It also gave an inhibition [4] of 35%, an inhibition [5] of 2% and an inhibition [6] of 27%. The AUC(0-t) at 7 h [7] was 3370 ng·h/mL and the inhibition [8] was -3%.

From ChEMBL document CHEMBL4371041, “Synthesis and evaluation of thieno[3,2-d]pyrimidine derivatives as novel FMS inhibitors” (Bioorg Med Chem Lett, 2019)
